Tests used:
[1] = system: Rattus norvegicus; experiment: Distribution in rat heart 2 hr after intravenous administration, injected dose/gm; format: ADME, organism-based; conditions: in vivo
Procedure, shortened: (§1)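 [77Br]Bromperidol at high specific activity (50-100 µCi in 0.1 mL 0.9% NaCl, pH 3) given into the femoral vein of 300-320-g female Sprague-Dawley rats under light ether anesthesia. At each time point, groups of five were decapitated after cardiac-puncture blood sampling. Organs were dissected, blotted, weighed and gamma-counted against an injectate standard. Values are % injected dose/g, mean ± SD, n=5.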

[2] = system: Rattus norvegicus; experiment: Distribution in rat heart 30 min after intravenous administration, injected dose/gm; format: ADME, organism-based; conditions: in vivo, 0.5 h; procedure, shortened: as §1
[3] = system: Rattus norvegicus; experiment: Distribution in rat liver 30 min after intravenous administration, injected dose/gm; format: ADME, organism-based; conditions: in vivo, 0.5 h
Procedure, shortened: (§2)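 Female Sprague-Dawley rats (300-320 g) under light ether anesthesia received a single injection of [77Br]-labeled tracer (50-100 µCi in 0.1 mL 0.9% NaCl, pH 3) into the femoral vein. Groups of five were decapitated at set times after a cardiac-puncture blood sample. Organs were dissected, blotted and weighed, and counted in a NaI(Tl) well γ-counter. Values are %ID/g against an injectate standard, mean ± SD (n=5).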

[4] = system: Rattus norvegicus; experiment: Distribution in rat liver 4 hr after intravenous administration, injected dose/gm; format: ADME, organism-based; conditions: in vivo; procedure, shortened: as §2
[5] = system: Rattus norvegicus; experiment: Distribution in rat liver 5 min after intravenous administration, injected dose/gm; format: ADME, organism-based; conditions: in vivo; procedure, shortened: as §2
[6] = system: Rattus norvegicus; experiment: Distribution in rat liver 6 hr after intravenous administration, injected dose/gm; format: ADME, organism-based; conditions: in vivo; procedure, shortened: as §2
[7] = system: Rattus norvegicus; experiment: Distribution in rat lungs 15 min after intravenous administration, injected dose/gm; format: ADME, organism-based, Lung; conditions: in vivo, 0.25 h; procedure, shortened: as §2
[8] = system: Rattus norvegicus; experiment: Distribution in rat lungs 1 hr after intravenous administration, injected dose/gm; format: ADME, organism-based, Lung; conditions: in vivo; procedure, shortened: as §2
[9] = system: Rattus norvegicus; experiment: Distribution in rat lungs 2 hr after intravenous administration, injected dose/gm; format: ADME, organism-based, Lung; conditions: in vivo; procedure, shortened: as §2
[10] = system: Rattus norvegicus; experiment: Distribution in rat lungs 30 min after intravenous administration, injected dose/gm; format: ADME, organism-based, Lung; conditions: in vivo, 0.5 h; procedure, shortened: as §2
[11] = system: Rattus norvegicus; experiment: Distribution in rat lungs 4 hr after intravenous administration, injected dose/gm; format: ADME, organism-based, Lung; conditions: in vivo; procedure, shortened: as §2
[12] = system: Rattus norvegicus; experiment: Distribution in rat lungs 5 min after intravenous administration, injected dose/gm; format: ADME, organism-based, Lung; conditions: in vivo; procedure, shortened: as §2
[13] = system: Rattus norvegicus; experiment: Distribution in rat lungs 6 hr after intravenous administration, injected dose/gm; format: ADME, organism-based, Lung; conditions: in vivo; procedure, shortened: as §2
[14] = system: Rattus norvegicus; experiment: Distribution in rat lungs 8 hr after intravenous administration, injected dose/gm; format: ADME, organism-based, Lung; conditions: in vivo; procedure, shortened: as §2
[15] = system: Rattus norvegicus; experiment: Distribution in rat muscle 15 min after intravenous administration, injected dose/gm; format: ADME, organism-based, Muscle tissue; conditions: in vivo, 0.25 h; procedure, shortened: as §2
[16] = system: Rattus norvegicus; experiment: Distribution in rat muscle 2 hr after intravenous administration, injected dose/gm; format: ADME, organism-based, Muscle tissue; conditions: in vivo; procedure, shortened: as §2
[17] = system: Rattus norvegicus; experiment: Distribution in rat skin 8 hr after intravenous administration, injected dose/gm; format: ADME, organism-based; conditions: in vivo; procedure, shortened: as §2
[18] = system: Rattus norvegicus; experiment: Distribution in rat spleen 15 min after intravenous administration, injected dose/gm; format: ADME, organism-based; conditions: in vivo, 0.25 h; procedure, shortened: as §2
[19] = system: Rattus norvegicus; experiment: Distribution in rat spleen 2 hr after intravenous administration, injected dose/gm; format: ADME, organism-based; conditions: in vivo; procedure, shortened: as §2
[20] = system: Rattus norvegicus; experiment: Distribution in rat spleen 30 min after intravenous administration, injected dose/gm; format: ADME, organism-based; conditions: in vivo, 0.5 h; procedure, shortened: as §2
[21] = system: Rattus norvegicus; experiment: Distribution in rat spleen 4 hr after intravenous administration, injected dose/gm; format: ADME, organism-based; conditions: in vivo; procedure, shortened: as §2
[22] = system: Rattus norvegicus; experiment: Distribution in rat spleen 6 hr after intravenous administration, injected dose/gm; format: ADME, organism-based; conditions: in vivo; procedure, shortened: as §2
[23] = system: Rattus norvegicus; experiment: Distribution in rat spleen 8 hr after intravenous administration, injected dose/gm; format: ADME, organism-based; conditions: in vivo; procedure, shortened: as §2
[24] = system: Rattus norvegicus; experiment: Distribution in rat uterus 15 min after intravenous administration, injected dose/gm; format: ADME, organism-based; conditions: in vivo, 0.25 h; procedure, shortened: as §2
[25] = system: Rattus norvegicus; experiment: Distribution in rat uterus 2 hr after intravenous administration, injected dose/gm; format: ADME, organism-based; conditions: in vivo; procedure, shortened: as §2
[26] = system: Rattus norvegicus; experiment: Distribution in rat uterus 30 min after intravenous administration, injected dose/gm; format: ADME, organism-based; conditions: in vivo, 0.5 h; procedure, shortened: as §2
[27] = system: Rattus norvegicus; experiment: Distribution in blood of rat 5 min after intravenous administration, injected dose/gm; format: ADME, organism-based; conditions: in vivo; procedure, shortened: as §1
[28] = system: Rattus norvegicus; experiment: Distribution in blood of rat, 15 min after intravenous administration, injected dose/gm; format: ADME, organism-based; conditions: in vivo, 0.25 h; procedure, shortened: as §1
[29] = system: Rattus norvegicus; experiment: Distribution in blood of rat, 1 hr after intravenous administration, injected dose/gm; format: ADME, organism-based; conditions: in vivo; procedure, shortened: as §1
[30] = system: Rattus norvegicus; experiment: Distribution in blood of rat, 2 hr after intravenous administration, injected dose/gm; format: ADME, organism-based; conditions: in vivo; procedure, shortened: as §1
[31] = system: Rattus norvegicus; experiment: Distribution in blood of rat, 30 min after intravenous administration, injected dose/gm; format: ADME, organism-based; conditions: in vivo, 0.5 h; procedure, shortened: as §1
[32] = system: Rattus norvegicus; experiment: Distribution in blood of rat, 4 hr after intravenous administration, injected dose/gm; format: ADME, organism-based; conditions: in vivo; procedure, shortened: as §1
[33] = system: Rattus norvegicus; experiment: Distribution in blood of rat, 6 hr after intravenous administration, injected dose/gm; format: ADME, organism-based; conditions: in vivo; procedure, shortened: as §1
[34] = system: Rattus norvegicus; experiment: Distribution in rat kidney, 8 hr after intravenous administration, injected dose/gm; format: ADME, organism-based; conditions: in vivo; procedure, shortened: as §1
[35] = system: Rattus norvegicus; experiment: Distribution in rat uterus 4 hr after intravenous administration, injected dose/gm; format: ADME, organism-based; conditions: in vivo; procedure, shortened: as §2
[36] = system: Rattus norvegicus; experiment: Distribution in rat uterus 5 min after intravenous administration, injected dose/gm; format: ADME, organism-based; conditions: in vivo; procedure, shortened: as §2
[37] = system: Rattus norvegicus; experiment: Distribution in rat uterus 6 hr after intravenous administration, injected dose/gm; format: ADME, organism-based; conditions: in vivo; procedure, shortened: as §2
[38] = system: Rattus norvegicus; experiment: Distribution in rat uterus 8 hr after intravenous administration, injected dose/gm; format: ADME, organism-based; conditions: in vivo; procedure, shortened: as §2
[39] = system: Rattus norvegicus; experiment: Distribution in rat skin 15 min after intravenous administration, injected dose/gm; format: ADME, organism-based; conditions: in vivo, 0.25 h; procedure, shortened: as §2
[40] = system: Rattus norvegicus; experiment: Distribution in rat skin 1 hr after intravenous administration, injected dose/gm; format: ADME, organism-based; conditions: in vivo; procedure, shortened: as §2
[41] = system: Rattus norvegicus; experiment: Distribution in rat skin 2 hr after intravenous administration, injected dose/gm; format: ADME, organism-based; conditions: in vivo; procedure, shortened: as §2
[42] = system: Rattus norvegicus; experiment: Distribution in rat skin 30 min after intravenous administration, injected dose/gm; format: ADME, organism-based; conditions: in vivo, 0.5 h; procedure, shortened: as §2
[43] = system: Rattus norvegicus; experiment: Distribution in rat skin 4 hr after intravenous administration, injected dose/gm; format: ADME, organism-based; conditions: in vivo; procedure, shortened: as §2
[44] = system: Rattus norvegicus; experiment: Distribution in rat skin 5 min after intravenous administration, injected dose/gm; format: ADME, organism-based; conditions: in vivo; procedure, shortened: as §2
[45] = system: Rattus norvegicus; experiment: Distribution in rat skin 6 hr after intravenous administration, injected dose/gm; format: ADME, organism-based; conditions: in vivo; procedure, shortened: as §2
[46] = system: Rattus norvegicus; experiment: Distribution in rat liver 2 hr after intravenous administration, injected dose/gm; format: ADME, organism-based; conditions: in vivo; procedure, shortened: as §1
[47] = system: Rattus norvegicus; experiment: Distribution in rat muscle 1 hr after intravenous administration, injected dose/gm; format: ADME, organism-based, Muscle tissue; conditions: in vivo; procedure, shortened: as §2
[48] = system: Rattus norvegicus; experiment: Distribution in rat spleen 5 min after intravenous administration, injected dose/gm; format: ADME, organism-based; conditions: in vivo; procedure, shortened: as §2
[49] = system: Rattus norvegicus; experiment: Distribution in rat intestine 4 hr after intravenous administration, injected dose/gm; format: ADME, organism-based; conditions: in vivo; procedure, shortened: as §1
[50] = system: Rattus norvegicus; experiment: Distribution in rat fat 4 hr after intravenous administration, injected dose/gm; format: ADME, organism-based, Adipose tissue; conditions: in vivo; procedure, shortened: as §1

Structure (SMILES): O=C(CCCN1CCC(O)(c2ccc(Br)cc2)CC1)c1ccc(F)cc1 [BROMPERIDOL]
- Distribution [1]: 0.46%
- Distribution [2]: 1.07%
- Distribution [3]: 2.5%
- Distribution [4]: 4.08%
- Distribution [5]: 1.03%
- Distribution [6]: 4.16%
- Distribution [7]: 6.29%
- Distribution [8]: 4.19%
- Distribution [9]: 2.1%
- Distribution [10]: 5.8%
- Distribution [11]: 1.59%
- Distribution [12]: 13.6%
- Distribution [13]: 1.24%
- Distribution [14]: 1.14%
- Distribution [15]: 0.32%
- Distribution [16]: 0.15%
- Distribution [17]: 0.14%
- Distribution [18]: 3.29%
- Distribution [19]: 2.69%
- Distribution [20]: 4.43%
- Distribution [21]: 1.92%
- Distribution [22]: 1.76%
- Distribution [23]: 1.86%
- Distribution [24]: 2.24%
- Distribution [25]: 1.07%
- Distribution [26]: 3%
- Distribution [27]: 0.12%
- Distribution [28]: 0.11%
- Distribution [29]: 0.06%
- Distribution [30]: 0.05%
- Distribution [31]: 0.08%
- Distribution [32]: 0.06%
- Distribution [33]: 0.03%
- Distribution [34]: 1.77%
- Distribution [35]: 1.07%
- Distribution [36]: 1.91%
- Distribution [37]: 1.2%
- Distribution [38]: 1.15%
- Distribution [39]: 0.19%
- Distribution [40]: 0.2%
- Distribution [41]: 0.17%
- Distribution [42]: 0.2%
- Distribution [43]: 0.14%
- Distribution [44]: 0.15%
- Distribution [45]: 0.14%
- Distribution [46]: 3.16%
- Distribution [47]: 0.18%
- Distribution [48]: 3.02%
- Distribution [49]: 0.76%
- Distribution [50]: 0.15%

From ChEMBL document CHEMBL1123045, “Synthesis of high specific activity [75Br]- and [77Br]bromperidol and tissue distribution studies in the rat” (J Med Chem, 1985)
